Measured values taken from ChEMBL document CHEMBL3994631, “Design, synthesis, structure-activity relationship and mechanism of action studies of a series of 4-chloro-1-phthalazinyl hydrazones as a potent agent against Leishmania braziliensis” (Eur J Med Chem, 2017).
Activity calls are given as the source filed them. No cut-off for these calls is given here.

Key:
Leishmania braziliensis [1] = assay: Antileishmanial activity against Leishmania braziliensis MHOM/CO/87/UA301 promastigote forms isolated from infected Balb/c mouse assessed as parasite growth inhibition at 20 uM after 96 hrs by MTT assay relative to control; type: functional; details: MHOM/CO/87/UA301, 96 h, read-out: GI
Outline: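 Promastigotes in LIT + 10% FBS at 2x10^6/mL exposed to a single 20 μM concentration for 96 h at 29 °C. MTT (1 mg/mL) added for 4 h in darkness, cells lysed with acidic isopropanol, read at 570 nm. Inhibition relative to untreated parasites; means of three independent experiments.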

Leishmania braziliensis [2] = assay: Antileishmanial activity against Leishmania braziliensis MHOM/CO/87/UA301 promastigote forms isolated from infected Balb/c mouse by neubauer chamber method; type: functional
Outline: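 Promastigotes seeded at 1x10^6/mL in LIT medium at 29 °C with 0.1–10 μM compound. Growth followed daily by Neubauer chamber counting; three independent experiments per concentration. EC50 obtained by nonlinear regression of concentration–response data.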

Leishmania braziliensis [3] = assay: Inhibition of DHFR in Leishmania braziliensis MHOM/CO/87/UA301 promastigote forms assessed as growth inhibition at 2 uM after 72 hrs in presence of folinic acid by neubauer chamber method
[4] = Cytotoxicity against mouse BMDM assessed as reduction in cell viability after 48 hrs by MTT assay; type: cell-based; details: bone marrow-derived macrophages (BMDM), read-out: LC50
Outline: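 Mouse bone-marrow macrophages (BMDM) were differentiated in L-929 conditioned medium and kept at 37 °C, 5% CO2, 90% humidity. Cells at 5×10^4 cells/mL were exposed to compounds at 10 to 100 µM for 48 h. Read-out was MTT reduction as a percentage of control cells. LC50 is the mean of three independent experiments.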

Leishmania braziliensis [5] = assay: Antileishmanial activity against Leishmania braziliensis MHOM/CO/87/UA301 amastigote forms infected in mouse BMDM after 96 hrs by Giemsa staining based assay; type: functional; details: MHOM/CO/87/UA301, BMDM
Outline: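 BMDM mixed 1:10 with L. braziliensis promastigotes in DMEM + 10% FBS on glass coverslips, 18 h at 37 °C, 5% CO2. Medium then replaced with medium containing compound and incubated 96 h under the same conditions. Giemsa-stained macrophages counted for % total and % infected macrophages and amastigotes per macrophage; triplicate.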

[6] = Selectivity index, ratio of LC50 for mouse BMDM to EC50 for Leishmania braziliensis MHOM/CO/87/UA301 amastigote forms infected in mouse BMDM
Leishmania braziliensis [7] = assay: Ratio of EC50 for Leishmania braziliensis MHOM/CO/87/UA301 amastigote forms infected in mouse BMDM to EC50 for Leishmania braziliensis MHOM/CO/87/UA301 promastigote forms; type: functional
Leishmania braziliensis [8] = assay: Potency index, ratio of miltefosine EC50 to compound EC50 for Leishmania braziliensis MHOM/CO/87/UA301 promastigote forms isolated from infected Balb/c mouse; type: functional
Leishmania braziliensis [9] = assay: Antileishmanial activity against Leishmania braziliensis MHOM/CO/87/UA301 amastigote forms infected in mouse BMDM assessed as induction of nitrite production after 48 hrs by Griess assay; type: functional
Outline: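 Macrophages infected with L. braziliensis were incubated 48 h with compound at 0.08, 0.80 and 8.0 μM. Controls: untreated infected and uninfected macrophages, three wells each. Nitrite in supernatants measured by Griess reaction against a sodium nitrite standard (detection limit 1.56 μM). Triplicate; expressed as % of untreated infected macrophages.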

Leishmania braziliensis [10] = assay: Antileishmanial activity against Leishmania braziliensis MHOM/CO/87/UA301 promastigote forms isolated from infected Balb/c mouse assessed as induction of oxidative stress by measuring reduction in mitochondrial dehydrogenase activity at 20 uM by MTT assay; type: functional; details: TDE = time-dependent effect
Outline: (§1)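 10^6 promastigotes in 500 μL per well treated with 20 μM compound at 28 °C, with untreated wells for each time point; sampled between 30 and 180 min. Cells counted, then MTT added (50 μL of 5 mg/mL in PBS) for 4 h. Stopped with acidic isopropanol, read at 570 nm. Pmdh (%) taken relative to untreated parasites as 100%; triplicate.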

Leishmania braziliensis [11] = assay: Cytotoxicity against Leishmania braziliensis MHOM/CO/87/UA301 promastigote forms assessed as cell death at 20 uM after 30 mins by MTT assay; details: 0.5 h; outline: as §1
Leishmania braziliensis [12] = assay: Inhibition of CuZn-SOD in Leishmania braziliensis MHOM/CO/87/UA301 promastigote forms assessed as reduction in superoxide level at 0.012 to 1.2 uM after 30 mins by spectrophotometric based xanthine oxidase coupled enzyme assay
Outline: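 Promastigotes (4 million in 500 μL) treated at 0.012, 0.12 and 1.2 μM, then pelleted. Sonicated in STE buffer pH 7.8 and centrifuged; protein measured by Bradford. SOD activity read as NBT reduction by superoxide from xanthine/xanthine oxidase (8.4 U) with EDTA, Na2CO3 and albumin. 30 min at 27 °C, CuCl2 added, A595 measured; controls without xanthine oxidase; triplicate.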

Leishmania braziliensis [13] = assay: Inhibition of DHFR in Leishmania braziliensis MHOM/CO/87/UA301 promastigote forms assessed as growth inhibition at 0.5 uM after 72 hrs in presence of folinic acid by neubauer chamber method
Leishmania braziliensis [14] = assay: Antileishmanial activity against Leishmania braziliensis MHOM/CO/87/UA301 promastigote forms isolated from infected Balb/c mouse assessed as induction of oxidative stress by measuring reduction in mitochondrial dehydrogenase activity at 20 uM after 30 to 180 mins by MTT assay; type: functional; outline: as §1
Leishmania braziliensis [15] = assay: Inhibition of DHFR in Leishmania braziliensis MHOM/CO/87/UA301 promastigote forms assessed as growth inhibition at 10 uM after 72 hrs in presence of folinic acid by neubauer chamber method

| SMILES | inhibition of growth at 20 µM (Leishmania braziliensis [1]) | EC50 (Leishmania braziliensis [2]) | further results |
| --- | --- | --- | --- |
| C/C(=N\Nc1nnc(Cl)c2ccccc12)c1ccc(Br)cc1 | 10.6% | > 20 µM |  |
| CN(Cc1cnc2nc(N)nc(N)c2n1)c1ccc(C(=O)N[C@@H](CCC(=O)O)C(=O)O)cc1 |  |  | inhibition (Leishmania braziliensis [3]): Active |
| O=[N+]([O-])c1ccc(C=NNc2nnc(Cl)c3ccccc23)o1 | 13.5 to 86.5% | 0.12 µM | CC50 at 48 h [4]: 14 µM; EC50 (Leishmania braziliensis [5]): 0.59 µM; Selectivity Index [6]: 23.7; Ratio EC50 (Leishmania braziliensis [7]): 4.9; Ratio EC50 (Leishmania braziliensis [8]): 208; Activity (Leishmania braziliensis [9]): Dose-dependent effect; Activity (Leishmania braziliensis [10]): Tde; Activity (Leishmania braziliensis [11]): Non-Toxic; inhibition (Leishmania braziliensis [12]): inactive; inhibition (Leishmania braziliensis [13]): inactive |
| C/C(=N\Nc1nnc(Cl)c2ccccc12)c1ccc(Cl)cc1Cl | 37.5% | > 20 µM |  |
| C/C(=N\Nc1nnc(Cl)c2ccccc12)c1ccccc1 | 37% | > 20 µM |  |
| O=[N+]([O-])c1ccc(C=NNc2nnc(Cl)c3ccccc23)cc1 | 41.9 to 58.1% | < 20 µM |  |
| Clc1nnc(N/N=C/c2ccccc2)c2ccccc12 | 8.46% | > 20 µM |  |
| Clc1cccc(/C=N/Nc2nnc(Cl)c3ccccc23)c1 | 7.03% | > 20 µM |  |
| Clc1nnc(N/N=C/c2ccco2)c2ccccc12 | 40.9 to 59.1% | ≥ 20 µM |  |
| C/C(=N\Nc1nnc(Cl)c2ccccc12)c1ccc(O)cc1 | 22.9% | > 20 µM |  |
| O=[N+]([O-])c1cccc(/C=N/Nc2nnc(Cl)c3ccccc23)c1 | 10.6% | > 20 µM |  |
| Clc1nnc(N/N=C/c2cccc(Br)c2)c2ccccc12 | 5.89% | > 20 µM |  |
| C/C(=N\Nc1nnc(Cl)c2ccccc12)c1ccc([N+](=O)[O-])cc1 | 19.1% | > 20 µM |  |
| C/C(=N\Nc1nnc(Cl)c2ccccc12)c1cccc([N+](=O)[O-])c1 | 9.46% | > 20 µM |  |
| CCCCCCCCCCCCCCCCOP(=O)([O-])OCC[N+](C)(C)C [MILTEFOSINE] | 67.8% | 20 to 25 µM | CC50 at 48 h [4]: 125 µM; Activity (Leishmania braziliensis [14]): inactive; inhibition (Leishmania braziliensis [15]): inactive |
| Fc1ccc(/C=N/Nc2nnc(Cl)c3ccccc23)cc1 | 17.8% | > 20 µM |  |
| Clc1nnc(NN=Cc2ccc(Br)cc2)c2ccccc12 | 17.2% | > 20 µM |  |
| Clc1ccc(C=NNc2nnc(Cl)c3ccccc23)cc1 | 16.8% | > 20 µM |  |
| Oc1ccccc1/C=N\Nc1nnc(Cl)c2ccccc12 | 33.9 to 64.2% | > 20 µM |  |
| C/C(=N\Nc1nnc(Cl)c2ccccc12)c1cc(Cl)ccc1Cl | 20% | > 20 µM |  |
| O=[N+]([O-])c1ccc(C=NNc2nnc(Cl)c3ccccc23)s1 | 11.5 to 88.5% | 3.2 µM | CC50 at 48 h [4]: < 10 µM; Ratio EC50 (Leishmania braziliensis [8]): 8 |
| COc1cc([N+](=O)[O-])ccc1/C=N/Nc1nnc(Cl)c2ccccc12 | 11.9% | > 20 µM |  |
